Rows were chosen to be rich in hits. Some 2% of all compounds tested hit in one or more screens of this group.
FLuc act counter – firefly luciferase counter-screen for stimulation assays | P08659 | activation factor at 10 µM | ATPlite luciferase biochemical, luminescence, 10 min; 0 = ATP-free wells, 1 = DMSO control | 200,000 tested, under 10 active;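 active means luciferase activation factor, scaled between plate controls, of at least 2 with compound at 10 µM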
Target sequence (P08659 whole entry, looked up): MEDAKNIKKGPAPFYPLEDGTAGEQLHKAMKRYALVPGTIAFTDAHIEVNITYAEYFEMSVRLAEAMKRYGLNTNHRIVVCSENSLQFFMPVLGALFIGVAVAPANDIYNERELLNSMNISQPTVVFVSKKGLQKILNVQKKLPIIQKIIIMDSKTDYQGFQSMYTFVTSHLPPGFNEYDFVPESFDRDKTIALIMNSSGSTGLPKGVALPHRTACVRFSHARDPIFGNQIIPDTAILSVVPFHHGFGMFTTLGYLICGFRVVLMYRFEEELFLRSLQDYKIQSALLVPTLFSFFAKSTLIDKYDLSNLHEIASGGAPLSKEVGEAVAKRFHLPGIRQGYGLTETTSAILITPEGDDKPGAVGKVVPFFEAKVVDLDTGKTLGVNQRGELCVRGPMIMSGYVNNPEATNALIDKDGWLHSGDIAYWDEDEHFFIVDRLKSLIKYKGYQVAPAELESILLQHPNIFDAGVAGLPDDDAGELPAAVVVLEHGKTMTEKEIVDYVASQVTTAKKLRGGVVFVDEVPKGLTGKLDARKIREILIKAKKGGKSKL
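System: cell-free luciferase reagent; medium: PBS as buffer for the ATP substrate; doses: test compounds dosed from 2 mM stocks in 100% DMSO; incubation: 10 min, room temperature; measured by: luminescence from luciferase reaction; read-out: luciferase activation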
HSP90 refold inh – inhibitors of HSP90 luciferase refolding in rabbit reticulocyte lysate. inhibition, % at 5.6 µM. AID 1789. 290,000 compounds, 0.91% hits. luciferase refolding luminescence, 3 h;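 active means inhibition above the screen-wide mean plus 3 SD, computed separately per campaign, cut at about 16% in these data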;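 further: 0% = DMSO wells and 100% = 60 µM geldanamycin wells; inhibitors lower the luminescence because luciferase stays unfolded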
FLuc inhib CS – inhibits firefly luciferase, flagging false hits in luciferase inhibition screens. P08659. ATPLite firefly luciferase biochemical luminescence, 10 min. inhibition, % at 10 µM. 200,000 compounds, 1.5% hits. AID 1006;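 active means inhibition above about 50% when tested at 10 µM, limit read from the data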
PPC-1+TRAIL kill – kills PPC-1 cancer cells in the presence of TRAIL; PPC-1 cells + TRAIL, ATPLite viability luminescence; cell killing (% activity), % at 4 µM or 5 µM; 220,000 compounds, 0.41% hits; AID 1443;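 active means cell killing above 50% in the first pass at 4 µM, then a duplicate retest at 5 µM averaging 50% or more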;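 further: plate controls were cells with TRAIL plus DMSO for no effect and medium-only wells lacking cells for full effect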
C8 TRAIL sens – sensitizes caspase-8 expressing cells to TRAIL; NB7+C8 cells + TRAIL, ATPlite viability luminescence; inhibition (viability loss, TRAIL sensitization), % at 10 µM; 360,000 compounds, 1% hits; AID 624354;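 active means compounds causing at least 50% loss of cell viability in the single-dose screen, relative to plate controls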
* hit, by the source's call; x = not tested or not shown.

SMILES	FLuc act counter	HSP90 refold inh	FLuc inhib CS	PPC-1+TRAIL kill	C8 TRAIL sens
Cc1ccnc(N/N=C/c2ccccc2)n1	0.5	-2	51*	-3	17
O=C(N/N=C/C=C/c1ccccc1)c1cc2c(ccc3ccccc32)o1	0.6	-2	43	41	57*
O=S(=O)(Nc1c(S(=O)(=O)c2ccccc2)c2nc3ccccc3nc2n1C1CCCCC1)c1ccccc1	1.1	-1	-6	12	27
Cc1ccc2oc(-c3ccccc3)nc2c1	0.2	-5	76*	9	12
O=[N+]([O-])c1cccc(-c2nnc(-c3ccc4c(c3)OCO4)o2)c1	0.8	3	21	15	18
CC(C)C[C@H](NC(=O)[C@H](Cc1ccccc1)n1c(=O)[nH]c2ccccc2c1=O)C(=O)N1CCC[C@H]1C(=O)O	x	2	x	x	12
Cc1ccc(C(=O)Nc2nnc(SCC(=O)N3CCCc4ccccc43)s2)cc1	0	2	98*	95*	97*
COCCN(C(=O)CSc1nc2ccccc2s1)c1c(N)n(Cc2ccccc2)c(=O)[nH]c1=O	x	x	x	x	3
Cc1cc(=O)n2[nH]c(-c3ccccc3)cc2n1	0.9	2	11	24	-11
O=c1[nH]c(=S)[nH]c2c1C(c1ccc(Cl)c(Cl)c1)OC(CCc1ccccc1)C2 (stereo not drawn)	x	x	x	x	59*
COc1ccc(N=Cc2ccccc2O)cc1	x	x	x	x	-10
Cc1cc(C=C2C(=O)c3ccccc3C2=O)c(C)n1-c1cccc(C(=O)O)c1	0.6	0	37	-1	12
Cn1c(SCC(=O)NC2CCCCC2)nnc1C(F)(F)F	x	x	x	x	-12
COc1ccc(-c2nc(-c3ccncc3)no2)cc1	x	21*	x	x	-1
CCOc1ccc(-c2cc(C(=O)NCCCN3CCN(CC)CC3)c3ccccc3n2)cc1	0.3	0	67*	31	47
CCc1ccc(N=C2N=C(N)c3ccccc32)cc1	0.1	0	92*	26	38
Cn1cccc1C(=O)OCC(=O)N1CCN(c2ccccc2)CC1	x	x	x	x	3
Cc1ccc(C(=O)/C=C/c2ccccc2)o1	0.3	0	72*	19	19
c1ccc(-c2nc3ccccc3s2)nc1	0.4	5	61*	14	17
N/C(=N\OC(=O)c1ccc(F)cc1)c1nonc1N	0.5	1	49	-7	4
Cc1ccsc1C(=O)Nc1ccc2c(c1)OCCO2	0.2	15	79*	31	71*
Clc1ccc(CN2CCc3c([nH]c4ccccc34)C2)cc1Cl	x	2	x	x	54*
COc1ccc(C(=O)Nc2ccccc2C(=O)N/N=C/c2ccco2)cc1	0	9	97*	50	84*
CCn1c2c(c(=N)c3c1CCC3)CCC2	1.1	-5	-9	12	25
COc1cc(Cl)cc(/C=N/NC(N)=O)c1O	1	-2	-3	16	-1
SMILES	FLuc act counter	HSP90 refold inh	FLuc inhib CS	PPC-1+TRAIL kill	C8 TRAIL sens
O=C(N/N=C/c1cn(-c2ccccc2)nc1-c1cccs1)c1ccncc1	0.9	2	14	23	4
CCCC(=O)Nc1cccc(-c2nc3ccccc3c(=O)o2)c1	0.5	7	54*	29	40
Cc1ccc(OCCC(=O)OCC(=O)Nc2cc(S(=O)(=O)N(C)C)ccc2C)cc1	0.4	-2	58*	22	-3
O=C1C=CC(=O)c2c(O)c(N3CCN(CCO)CC3)c(Cl)c(O)c21	x	x	x	x	90*
CC(C)(C)c1ccc(/C=N/Nc2cccc(C(=O)O)c2)cc1	0.5	14	48	12	33
CCOc1ccc(S(=O)(=O)Nc2ccccn2)c2ccccc12	1	-2	-1	23	5
OC(c1cc(-c2cccc(Cl)c2)nc2ccccc12)C1CCCCN1 (stereo not drawn)	x	x	x	x	67*
CCOc1ccc(NC(=O)C(C)NS(=O)(=O)c2ccc(NC(C)=O)cc2)cc1 (stereo not drawn)	1	4	-4	6	8
Oc1ccc(/C=N/NC(=S)N/N=C/c2ccc(O)cc2)cc1	0	5	96*	23	5
CC(C)CC(N)c1csc(NC(=O)c2cc(C(C)(C)C)nn2Cc2ccccc2)n1 (stereo not drawn)	x	x	x	x	84*
CCN(C(=O)c1ccnn1C)c1ccccc1	1	-3	-4	31	-7
CCc1ccc(/C=C/C(=O)C2C(=O)c3ccccc3C2=O)cc1	0	4	96*	24	91*
C/C(=N\OCc1ccc(C#N)cc1)c1ccccc1	0.8	2	16	6	3
O=C1C(Cl)=C(NC(=O)c2ccccc2)C(=O)C(Cl)=C1NC(=O)c1ccccc1	x	71*	x	x	11
C#CCN(C[C@@H]1[C@@H](OC(=O)NCc2ccco2)[C@@H](OC(=O)NCc2ccco2)Cn2c(=O)ccc(=O)n21)S(=O)(=O)c1ccc(C)cc1	x	x	x	x	15
COc1ccc(N=Cc2[nH]c3ccccc3c2O)cc1	0.1	-1	86*	21	0
O=C(CNC(=O)c1ccccc1Br)N/N=C/c1cc(Br)ccc1O	1.1	1	-5	28	43
Cc1cc(C)cc(Nc2ccc(C(=O)O)cc2[N+](=O)[O-])c1	x	-2	x	x	-2
Cc1cc(NS(=O)(=O)c2ccc(NC(=O)c3ccc([N+](=O)[O-])cc3)cc2)nc(C)n1	x	x	x	x	-5
O=C1C=CC2(C=C1)O[C@H](Cc1ccccc1)[C@@H](Cc1ccccc1)O2	x	x	x	x	95*
CCOc1ccc(C(=O)N/N=C/c2ccccc2[N+](=O)[O-])cc1	0.1	6	89*	52*	76*
Cc1cc(/C=N/NC(=O)C(=O)NCc2ccccn2)c(C)n1-c1ccccc1	0.4	1	58*	14	33
COc1ccccc1N1CCN(C(=O)CSc2ncccc2-c2nc3ccccc3[nH]2)CC1	1	22*	-1	8	-6
S=C(NCCc1ccccc1)Nc1c(Cl)cccc1Cl	x	-1	x	20	6
O=C(Cn1cc(CNC(=O)C2CCCCC2)nn1)Nc1cc(C(F)(F)F)ccc1Cl	x	x	x	x	-8
SMILES	FLuc act counter	HSP90 refold inh	FLuc inhib CS	PPC-1+TRAIL kill	C8 TRAIL sens
COC(=O)C1=C(C)N(Cc2ccccc2)C(=NCc2ccccc2)N[C@H]1c1cccc(C(F)(F)F)c1	x	x	x	x	78*
CCOc1ccccc1OCCn1ncc2ccc(OC)c(OC)c2c1=O	1	-1	3	2	-10
O=C(Nc1nccs1)c1ccc(-c2ccc(F)cc2)o1	0.2	2	78*	49	54*
O=C1N=C(N2CCN(c3ccccc3)CC2)S/C1=C/c1ccco1	x	2	x	4	3
CSc1nn2c(C(F)(F)F)cc(C(F)(F)F)nc2c1C(N)=O	x	3	x	7	6
C[C@@H](NC(=O)[C@@H]1CCCN1C(=O)[C@@H]1CCCN1C(=O)c1ccc(Cl)cc1)c1ccccc1	x	x	x	x	-3
CN(Cc1ccco1)C(=O)[C@H](Cc1ccccc1)NC(=O)CC[C@H]1O[C@@H](n2ccc(=O)[nH]c2=O)[C@H](O)[C@@H]1O	x	x	x	x	-14
